SKN-1 inh = inhibitors of C. elegans SKN-1 | C. elegans VP596 Pgst-4::GFP/RFP ratio, acrylamide-induced, 24 h | inhibition, % at 21.8 µM | hit rate 0.49% among 360,000 | AID 624304;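 active = interference check ratio from 0.5 to 1.5 plus GFP to RFP signal ratio inhibition reaching or exceeding a fixed threshold, cut at about 30% in these data, passing the limit was not always enough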
hiPSC survival = hiPSC single-cell survival enhancement. AID 602274. hit rate 0.044% among 360,000. ATPlite luminescence; 100% = ROCK inhibitor wells, 0% = DMSO. survival enhancement, % at 20 µM; in the data active = survival enhancement above about 18%;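 also: cells exposed to compounds for 16 hours before the ATP read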
MT1-MMP act inh = inhibitors of human MT1-MMP activation; P50281; HT1080 RFP-PRO-GFP cells, GFP/RFP ratio fluorescence, overnight; percent of plate control window, DMSO zero; GFP/RFP ratio change, % at 20 µM; hit rate 0.061% among 360,000; AID 651647;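 active = GFP/RFP ratio change of at least 30% with cell ATP level not reduced by more than half and red fluorescence within 50% of control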
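Assay system – RFP-PRO-GFP reporter HT1080 cells · Compound dosing – single dose of 20 µM compound, 1% DMSO final · Incubation – overnight compound exposure at 37 °C · Measure – GFP/RFP fluorescence ratio · Benchmarks – DMSO wells and RFP-L50D-GFP cells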
CendR NRP1 mod = modulators of CendR peptide binding to human neuropilin-1 | inhibition, % at 25 µM | O14786 | FAM-RPARPAR peptide binding to NRP-1, fluorescence polarization | AID 602438 | hit rate 0.85% among 360,000;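 active = inhibition or corrected inhibition above about 18%, plus a signal ratio from 0.5 to 1.5, limit read from the data, passing the limit was not always enough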
Target sequence (O14786 whole entry, looked up): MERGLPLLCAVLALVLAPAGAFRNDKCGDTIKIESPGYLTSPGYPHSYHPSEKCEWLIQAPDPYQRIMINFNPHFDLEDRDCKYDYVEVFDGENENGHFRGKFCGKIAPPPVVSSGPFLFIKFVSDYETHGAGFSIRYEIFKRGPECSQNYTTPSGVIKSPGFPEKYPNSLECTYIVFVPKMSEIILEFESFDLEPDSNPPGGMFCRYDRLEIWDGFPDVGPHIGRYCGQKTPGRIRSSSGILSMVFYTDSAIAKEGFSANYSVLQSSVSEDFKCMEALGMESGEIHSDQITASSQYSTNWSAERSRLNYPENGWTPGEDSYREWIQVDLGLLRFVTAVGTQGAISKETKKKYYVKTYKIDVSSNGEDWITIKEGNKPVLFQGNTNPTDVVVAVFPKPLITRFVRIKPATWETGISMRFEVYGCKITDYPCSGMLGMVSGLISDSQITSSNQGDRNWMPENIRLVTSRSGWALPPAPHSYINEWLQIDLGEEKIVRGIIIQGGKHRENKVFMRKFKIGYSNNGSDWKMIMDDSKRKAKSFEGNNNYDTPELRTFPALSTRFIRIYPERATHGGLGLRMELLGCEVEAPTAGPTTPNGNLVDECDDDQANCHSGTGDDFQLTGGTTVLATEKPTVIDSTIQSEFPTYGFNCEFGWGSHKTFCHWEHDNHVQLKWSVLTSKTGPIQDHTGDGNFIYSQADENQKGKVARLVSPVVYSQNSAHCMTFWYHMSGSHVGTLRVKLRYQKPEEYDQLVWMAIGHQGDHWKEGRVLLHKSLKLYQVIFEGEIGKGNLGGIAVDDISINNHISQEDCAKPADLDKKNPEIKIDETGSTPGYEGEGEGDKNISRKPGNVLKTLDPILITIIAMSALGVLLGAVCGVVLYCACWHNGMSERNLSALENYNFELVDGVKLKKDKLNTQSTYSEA
The depositor's hits bear a star; . = no result given. Rows were chosen to be rich in hits. Some 1.4% of all compounds tested hit in one or more screens of this group.

SMILES | SKN-1 inh | hiPSC survival | MT1-MMP act inh | CendR NRP1 mod
COc1cc2sc3cc(NCc4ccc(C)o4)ccc3c(=O)c2cc1OC | 37* | 3 | 10 | 12
O=C(Cc1ccccc1)NCCn1ccc2ccccc21 | 14 | -1 | -7 | 2
Cc1cc(-c2nc3cccnc3s2)ccc1NS(=O)(=O)c1cccs1 | 9 | -3 | 2 | -10
O=C(CC1Sc2ccccc2NC1=O)NNc1ccc(F)cc1 (stereo not drawn) | 13 | -4 | 4 | 1
CCOc1ccc(N)c(SSc2cc(OCC)ccc2N)c1 | -11 | 0 | 6 | 10
O=C(CN(c1ccc(F)cc1)S(=O)(=O)c1ccccc1)NCCSC1CCCCC1 | 6 | 0 | 2 | -9
Cc1ccc(C)c(N2CCN(C(c3ccc(N(C)C)cc3)c3nnnn3C(C)(C)C)CC2)c1 (stereo not drawn) | 46* | -2 | -7 | -16
CCCCOC(=O)CCN1C(=O)/C(=C2\SC(=S)N(CCC(=O)OCCCC)C2=O)SC1=S | -3 | -3 | 27 | 28*
Cc1c(C)[n+](=O)c(C)c(C)n1[O-] | 7 | -2 | 4 | 29*
COc1ccccc1C(=O)NCCCNC(=O)c1cccnc1 | 27 | 0 | -2 | 33*
CC(C)C[C@@H](CN)NC(=O)c1nc[nH]c1C(=O)N[C@@H](Cc1ccccc1)C(=O)CNC[C@H](C)NC(=O)c1nc[nH]c1C(=O)N[C@@H](C)C(=O)O | 12 | -2 | 3 | 5
O=C(CC1SC2=NCCN2C1=O)Nc1ccc(Cl)cc1 (stereo not drawn) | -15 | -1 | 3 | 27*
Clc1ccccc1-c1ccc(CN2CCN(c3ccccc3)CC2)o1 | 38* | 1 | -2 | -5
Cc1ccn2c(-c3csc(NCc4ccccc4)n3)c(C)nc2c1 | 11 | 3 | -2 | 25*
O=C(C[n+]1cccc2ccccc21)c1ccc(Br)cc1 | 8 | 0 | -37 | -30
Cc1ccc(C(O)c2ccncc2)cc1 (stereo not drawn) | -12 | -1 | 5 | -8
N#CCCN1CCN(S(=O)(=O)c2ccc(C#N)cc2)CC1 | 7 | 0 | -2 | 11
Cn1cc([N+](=O)[O-])c(C(=O)Nc2ccc(C3CCCCC3)cc2)n1 | -4 | 0 | -9 | -2
CCCn1cnc2cc(NCc3cccc(OC)c3O)ccc21 | 35* | 0 | 7 | 1
COC(=O)[C@@H](NC(=O)c1ccccc1)[C@@H](C)O | -1 | 1 | 0 | 7
O=C(CN(C(=O)CNC(=O)c1ccco1)c1ccc2c(c1)OCCO2)NC1CCCC1 | -13 | 1 | 1 | 21*
Cc1ccc2c(c1)c1nnc(SCC(=O)N3CCCc4ccccc43)nc1n2CC(=O)O | 6 | 0 | -2 | 24*
NC(=O)C[n+]1cccc2ccccc21 | -9 | -1 | -35 | 32*
O=c1cc(-c2ccccc2F)oc2ccccc12 | -7 | 7 | -2 | -1
Cc1cccc(Nc2nc(-c3cccs3)cs2)n1 | 36* | -1 | -13 | 22
SMILES | SKN-1 inh | hiPSC survival | MT1-MMP act inh | CendR NRP1 mod
Cc1nnc(SCCn2c(N3CC(C)CC(C)C3)nc3c2c(=O)n(C)c(=O)n3C)s1 (stereo not drawn) | 41* | -2 | -2 | 2
N#Cc1ccccc1NC(=O)Nc1cccc(Cl)c1 | 41* | 2 | 5 | 5
COc1ccc(CCNC(=O)COC(=O)/C=C/c2cc(OC)ccc2OC)cc1 | 5 | 0 | -5 | 10
O=C(Nc1ccc(C#Cc2ccccc2)cc1)C1CC1 | 47* | 2 | 16 | -5
OCC1CCCN(C(=S)Nc2ccc(Nc3ccccc3)cc2)C1 (stereo not drawn) | 3 | -1 | 9 | 33*
O=C(CNC(=O)c1ccccc1)NCC(=O)OCC(=O)c1ccc(F)cc1 | 15 | 4 | 4 | -4
O=C(c1cccc(F)c1)N1CCN(Cc2ccc3c(c2)OCO3)CC1 | -3 | 0 | 3 | 12
CC1(C)OC(=O)N(CCC(=O)Nc2cccc(F)c2)C1(C)O (stereo not drawn) | 10 | 0 | 0 | -8
CCCCN(C(=O)c1cc2c(s1)CCCCC2)c1c(N)n(CCC)c(=O)[nH]c1=O | 10 | -1 | -3 | -6
O=C(Nc1ccc(NC(=O)C2CC2)nc1)c1ccccn1 | 9 | -5 | -3 | -7
O=C(Cn1nnc(-c2ccccc2-n2cnnn2)n1)c1ccccc1 | 0 | 4 | 1 | -3
COCCCNC(=O)[C@@H](Cc1ccccc1)NC(=O)CC[C@H]1O[C@@H](n2ccc(=O)[nH]c2=O)[C@H](O)[C@@H]1O | -9 | 5 | 0 | -3
COc1ccc(Br)cc1CN(C)CC(O)COc1ccc(Br)cc1 (stereo not drawn) | 35* | 0 | 3 | 13
CCN(CC)C(=O)Cn1cc(S(=O)(=O)Cc2cccc([N+](=O)[O-])c2)c2ccccc21 | 10 | 0 | 0 | 24*
COC(=O)CN1C(=O)COc2ccc(S(=O)(=O)NCc3ccc(Cl)cc3)cc21 | 15 | 0 | 3 | 11
CN(Cc1ccccc1)C(=O)[C@@H]1CCCN1C(=O)[C@@H]1CCCN1C(=O)c1cccc(Cl)c1 | 27 | 1 | 6 | 22*
CC(C)(C)OC(=O)N1O[C@H]2CC1[C@@H]1[C@@H]2N=NN1CCc1ccncc1 | -3 | 0 | 4 | 23*
Cc1cc(NC(=O)CS(=O)(=O)c2ccc(F)cc2)no1 | -1 | 0 | -7 | 0
Cc1ccc(CSc2nc3ccccc3c(=O)n2Cc2ccco2)cc1 | 38* | 3 | -2 | 12
O=C1NC(=Nc2ccccc2)S/C1=C/c1cccnc1 | 3 | 1 | -5 | 9
CN(CCCC(=O)N1CCN(c2ncccn2)CC1)S(=O)(=O)c1ccc(F)cc1 | 7 | 0 | 1 | 1
O=C(CC[C@H]1O[C@@H](n2cnc3c(NC(=O)c4ccccc4)ncnc32)[C@H](O)[C@@H]1O)NCC(F)(F)F | 3 | 0 | 1 | 20*
NS(=O)(=O)c1ccc(N/N=C/c2cn(-c3ccccc3)nc2-c2cccs2)cc1 | 6 | 0 | 3 | 30*
CCOc1cc(C(N)=O)cc(Br)c1OC | 44* | 1 | -6 | 6
Cn1cccc1/C=C1\SC(=S)N(NC(=O)c2ccc(F)cc2)C1=O | 22 | 0 | -1 | -80
CC(NCCOCCOc1ccccc1)c1ccccc1 (stereo not drawn) | -2 | 5 | 1 | 26*
CCC(=NC)C1=C(O)CC(c2ccccc2)CC1=O (stereo not drawn) | -9 | 0 | 0 | -2
O=c1cc(-c2ccc(F)cc2)oc2ccccc12 | 53* | 4 | 0 | 7
Cc1ccc(/C=C/c2nnc(-c3ccccc3)o2)cc1 | 0 | 2 | -2 | 7
